# In article PMC3875364 (Biochemistry, 2013):
# What was measured:
# [1] = test system: 5′-FAM-DNA20 (20-mer single-stranded DNA); assay: Fluorescence anisotropy; type: binding
# Method in brief: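 Binding was measured by fluorescence anisotropy. CCHC-containing constructs were reconstituted with 3 equiv zinc unless noted. Kd was fitted with a quadratic binding equation corrected for the bound/free intensity ratio.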
# [2] = test system: 59-nt TAR RNA / TAR DNA hairpins; assay: Gel-shift TAR RNA/DNA annealing assay; type: biochemical, HIV-1; conditions: for kobs: average of three trials ± SD, SD; for Fold decrease of kobs relative to WT NC: normalized for protein concentration
# [3] = test system: 59-nt TAR RNA and TAR DNA; assay: Sedimentation assay of nucleic acid aggregation; type: biochemical, HIV-1; conditions: 0.2 mM MgCl2
# Method in brief: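 Refolded 32P-TAR RNA (15 nM) and TAR DNA (45 nM) were incubated with varying protein in 20 mM HEPES pH 7.5 and 20 mM NaCl (final MgCl2 0.2 mM) for 30 min at 37 °C. Fragments were run at 10–50 μM, with or without zinc. Samples were centrifuged at 10000 rpm for 10 min, and supernatant radioactivity was counted by scintillation.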
# [4] = 0.88 μM peptide, 45 nM TAR DNA, 2 mM MgCl2
# [5] = 4 μM protein, 90 nM TAR DNA and 2 mM MgCl2
substance,measurement,setting,value
"NC(1-14): HIV-1 NC fragment, residues 1-14, basic N-terminal domain",Binding to 5′-FAM-DNA20 (in words),"[1]; FA, no zinc acetate",no binding could be detected
same,Final % Annealing,"[2]; 20 μM peptide, 15 nM TAR RNA, 45 nM TAR DNA, 0.2 mM MgCl2, 37 °C, 30 min",3%
same,Final % Annealing,"[2]; 50 μM peptide, 15 nM TAR RNA, 45 nM TAR DNA, 0.2 mM MgCl2, 37 °C, 30 min",did not change appreciably
"NC(1-35): HIV-1 NC fragment, residues 1-35, purchased from Genscript",Fold higher affinity of zinc-bound form relative to zinc-less variant,[1]; 5′-FAM-DNA20,2- to 3 fold
same,Fold lower ss DNA binding affinity than WT NC,"[1]; 5′-FAM-DNA20, 50 mM NaCl",≤ 2 fold
same,Kd,"[1]; read-out: Apparent binding dissociation constant Kd to 5′-FAM-DNA20, FA, 20 nM DNA, 20 mM HEPES pH 7.5, 50 mM NaCl, 5 mM β-mercaptoethanol, 10 μM TCEP, 1 μM zinc acetate, 30 min, 25 °C, average of three trials ± SD, SD",86 ± 19 nM
same,RNA annealed at 30 sec,"[2]; 0.88 μM peptide, 45 nM TAR DNA, 0.2 mM MgCl2",~ 75%
same,Final % Annealing,[2]; [4],54%
same,kobs,[2]; [4],0.17 ± 0.07 min⁻¹
same,Fold decrease of kobs relative to WT NC,"[2]; 0.88 μM peptide, 2 mM MgCl2",1.3 fold
same,Nucleic acid aggregation (in words),[3],essentially complete aggregation
WT (zinc-less): full-length HIV-1 NC not reconstituted with zinc,Final % Annealing,[2]; [5],22%
same,kobs,[2]; [5],0.07 ± 0.02 min⁻¹
same,Fold decrease of kobs relative to WT NC,[2]; [5],2 fold
